In brackets after ≈: the same amount, converted by molar mass. Activity calls are given as the source filed them.
Columns and labels:
[1] = test system: HepG2; experiment: Cytotoxicity against human HepG2 cells assessed as effect on membrane permeability after 48 hrs by TOTO-3 iodide-staining based cell health assay; assay type: ADME; conditions: HepG2, 48 h
[2] = test system: Mycobacterium tuberculosis; experiment: Antimycobacterial activity against Mycobacterium tuberculosis H37Rv ATCC 25618 after 6 days by resazurin-based assay; assay type: functional; conditions: H37Rv ATCC 25618, 144 h
[3] = Intrinsic clearance in mouse liver microsomes at 0.5 uM preincubated with NADPH and measured up to 30 mins by LC-MS/MS analysis; assay type: ADME, microsome
[4] = test system: HepG2; experiment: Cytotoxicity against human HepG2 cells assessed as effect on mitochondrial membrane potential after 48 hrs by TMRM-staining based cell health assay; assay type: ADME; conditions: HepG2, 48 h
[5] = test system: HepG2; experiment: cells; assay type: ADME, cell-based; conditions: Homo sapiens, HepG2, 48 h
[6] = physchem; conditions: buffer, pH 7.4
[7] = Intrinsic clearance in human liver microsomes at 0.5 uM preincubated with NADPH and measured up to 30 mins by LC-MS/MS analysis; assay type: ADME, microsome
[8] = Clearance in C57BL/6 mouse at 4.5 mg/kg, iv by LC-MS/MS analysis; assay type: ADME, organism-based; conditions: in vivo
[9] = Cmax in C57BL/6 mouse at 45 mg/kg, po via gavage by LC-MS/MS analysis; assay type: ADME, organism-based; parameters: dose 45 mg/kg, route oral; conditions: in vivo
[10] = Half life in C57BL/6 mouse at 4.5 mg/kg, iv by LC-MS/MS analysis; assay type: ADME, organism-based; conditions: in vivo
[11] = AUC in C57BL/6 mouse at 45 mg/kg, po via gavage by LC-MS/MS analysis; assay type: ADME, organism-based; conditions: in vivo
[12] = Volume of distribution at steady state in C57BL/6 mouse at 4.5 mg/kg, iv by LC-MS/MS analysis; assay type: ADME, organism-based; conditions: in vivo, read-out: Vdss
[13] = Oral bioavailability in C57BL/6 mouse at 45 mg/kg via gavage by LC-MS/MS analysis; assay type: ADME, organism-based; conditions: in vivo
[14] = test system: Mycobacterium tuberculosis; experiment: Antimycobacterial activity against Mycobacterium tuberculosis clinical isolates after 6 days by resazurin-based assay; assay type: functional; conditions: 144 h
[15] = Volume of distribution at steady state in C57BL/6 mouse at 4 mg/kg, iv by LC-MS/MS analysis; assay type: ADME, organism-based; conditions: in vivo, read-out: Vdss
Method in brief: (§1)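 Female C57BL/6 mice (18−20 g), single intravenous dose in 5% DMSO/20% Encapsin. Tail-vein whole blood (25 μL) was taken from each mouse (n = 5) at 5, 15 and 30 min and 1, 2, 4 and 8 h postdose, and compound concentration was measured in peripheral whole blood.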

[16] = Cmax in C57BL/6 mouse at 49.2 mg/kg, po via gavage by LC-MS/MS analysis; assay type: ADME, organism-based; parameters: dose 49.2 mg/kg, route oral; conditions: in vivo
[17] = test system: Mycobacterium tuberculosis; experiment: Antimycobacterial activity against Mycobacterium tuberculosis H37Rv ATCC 25618 assessed as reduction in cell viability after 7 days by bacTiter-Glo assay; assay type: functional; conditions: H37Rv ATCC 25618, 168 h
[18] = test system: Mus musculus; experiment: Oral bioavailability in C57BL/6 mouse at 49.2 mg/kg via gavage by LC-MS/MS analysis; assay type: ADME, organism-based; conditions: in vivo
[19] = Cytotoxicity against human HepG2 cells after 48 hrs by cellTiter-Glo assay; assay type: cell-based; conditions: read-out: TC50
[20] = Half life in C57BL/6 mouse at 4 mg/kg, iv by LC-MS/MS analysis; assay type: ADME, organism-based; conditions: in vivo; method in brief: as §1
[21] = test system: Mus musculus; experiment: AUC in C57BL/6 mouse at 49.2 mg/kg, po via gavage by LC-MS/MS analysis; assay type: ADME, organism-based; conditions: in vivo
[22] = Oral bioavailability in C57BL/6 mouse at 18.7 mg/kg via gavage by LC-MS/MS analysis; assay type: ADME, organism-based; conditions: in vivo
[23] = Volume of distribution at steady state in C57BL/6 mouse at 3.6 mg/kg, iv by LC-MS/MS analysis; assay type: ADME, organism-based; conditions: in vivo, read-out: Vdss; method in brief: as §1
[24] = Half life in C57BL/6 mouse at 3.6 mg/kg, iv by LC-MS/MS analysis; assay type: ADME, organism-based; conditions: in vivo; method in brief: as §1
[25] = Cmax in C57BL/6 mouse at 18.7 mg/kg, po via gavage by LC-MS/MS analysis; assay type: ADME, organism-based; parameters: dose 18.7 mg/kg, route oral; conditions: in vivo
[26] = Clearance in C57BL/6 mouse at 3.6 mg/kg, iv by LC-MS/MS analysis; assay type: ADME, organism-based; conditions: in vivo; method in brief: as §1
[27] = AUC in C57BL/6 mouse at 18.7 mg/kg, po via gavage by LC-MS/MS analysis; assay type: ADME, organism-based; conditions: in vivo
[28] = test system: Mycobacterium tuberculosis; experiment: Antibacterial activity against Mycobacterium tuberculosis H37Rv infected in C57BL/6 mouse assessed as reduction in colony forming units administered orally once daily for 8 days starting following day after infection and measured at 24 hrs post last dose relative to untreated control; assay type: functional
Method in brief: (§2)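 Female C57BL/6 mice, 8−10 weeks old, infected intratracheally with 100 000 CFU of H37Rv. Oral dosing once daily for 8 days began 1 day post-infection. Lungs were harvested 24 h after the last dose, homogenised and plated on 7H11 with 10% OADC and 0.4% charcoal for 18 days at 37 °C. Log10 CFU was fitted to a sigmoidal dose-response curve, and ED99 was defined as a 2-log CFU drop versus untreated.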

[29] = Cardiotoxicity in New Zealand white perfused rabbit heart left ventricular wedge assessed as prolongation of QT interval at 10 uM by electrophysiology assay; assay type: toxicity, tissue-based, Oryctolagus cuniculus, Heart left ventricle
[30] = Cardiotoxicity in New Zealand white perfused rabbit heart left ventricular wedge assessed as prolongation of Tp-e interval time at 10 uM by electrophysiology assay relative to control; assay type: toxicity, tissue-based, Oryctolagus cuniculus, Heart left ventricle
[31] = Cardiotoxicity in New Zealand white perfused rabbit heart left ventricular wedge assessed as prolongation of QRS interval time at 30 uM by electrophysiology assay relative to control; assay type: toxicity, tissue-based, Oryctolagus cuniculus, Heart left ventricle
[32] = Cardiotoxicity in New Zealand white perfused rabbit heart left ventricular wedge assessed as drug concentration causing prolongation of Tp-e interval time by electrophysiology assay; assay type: toxicity, tissue-based, Oryctolagus cuniculus, Heart left ventricle
[33] = Cmax in C57BL/6 mouse at 44 mg/kg, po via gavage by LC-MS/MS analysis; assay type: ADME, organism-based; parameters: dose 44 mg/kg, route oral; conditions: in vivo
[34] = AUC in C57BL/6 mouse at 44 mg/kg, po via gavage by LC-MS/MS analysis; assay type: ADME, organism-based; conditions: in vivo
[35] = Volume of distribution at steady state in C57BL/6 mouse at […], iv by LC-MS/MS analysis; assay type: ADME, organism-based; conditions: in vivo, read-out: Vdss
[36] = Oral bioavailability in C57BL/6 mouse at 44 mg/kg via gavage by LC-MS/MS analysis; assay type: ADME, organism-based; conditions: in vivo
[37] = test system: Mycobacterium tuberculosis; experiment: Antibacterial activity against Mycobacterium tuberculosis H37Rv infected in C57BL/6 mouse assessed as efficacious dose casing 2 log reduction in colony forming units administered orally once daily for 8 days starting following day after infection and measured at 24 hrs post last dose; assay type: functional; conditions: po; method in brief: as §2
[38] = Half life in C57BL/6 mouse at […], iv by LC-MS/MS analysis; assay type: ADME, organism-based; conditions: in vivo
[39] = Clearance in C57BL/6 mouse at […], iv by LC-MS/MS analysis; assay type: ADME, organism-based; conditions: in vivo
[40] = test system: Mus musculus; experiment: Toxicity in Mycobacterium tuberculosis H37Rv infected C57BL/6 mouse assessed as drug tolerability at >50 mg/kg, po administered once daily for 8 days starting following day after infection and measured at 24 hrs post last dose; assay type: organism-based; conditions: in vivo

Row | Structure (SMILES) | IC50 [1] [µM] | MIC90 [2] [µM] | CLH [3] [mL/min/g] | IC50 [4] [µM] | IC50 [5] [µM] | solubility kinetic at 1 h [6] [µM] | CLH [7] [mL/min/g] | further results
1 | CC(C)(C)c1ccc(CN2CCC3(CC2)OCCCCO3)cc1 | > 200 | 5 (≈ 1.59 µg/mL) | 27 | 170 | 166 | 194 (≈ 61.6 µg/mL) | 4.1 | 
2 | Brc1ccc(Nc2ccc(CN3CCC4(CC3)OCCc3sccc34)cc2)cc1 |  | 0.2 (≈ 0.0939 µg/mL) | 0.9 |  |  |  | 1.5 | clearance [8]: 19.8 mL/min/kg; Cmax [9]: 1020 ng/mL; half-life [10]: 438 min; AUC [11]: 17900 ng·h/mL; Vd [12]: 12 L/kg; bioavailability [13]: 84.6%
3 | c1cc2c(s1)CCOC21CCN(Cc2ccc3c(c2)OCCO3)CC1 |  | 0.3 (≈ 0.107 µg/mL) | > 30 |  |  | 266 (≈ 95.1 µg/mL) | 25 | MIC90 [14]: 0.6 µM (≈ 0.214 µg/mL); Vd [15]: 7.4 L/kg; Cmax [16]: 470 ng/mL; MIC80 [17]: 0.25 µM (≈ 0.0894 µg/mL); F [18]: 14.6%; CC50 at 48 h [19]: 36 µM; half-life [20]: 42 min; AUC [21]: 1.78 µg·h/mL
4 | FC(F)(F)Oc1ccc(Oc2ccc(CN3CCC4(CCNC4)CC3)cc2)cc1 | 5.7 | > 5 |  | 6.6 | 4.9 | 117 (≈ 47.6 µg/mL) |  | 
5 | CC(C)(C)c1ccc(CN2CCC3(CCOCC3)CC2)cc1 | > 200 | 5 (≈ 1.51 µg/mL) | 2.25 | > 200 | > 200 | ≥ 399 | 0.95 | 
6 | CN1C(=O)C=CCC12CCN(Cc1ccc(Oc3ccc(OC(F)(F)F)cc3)cc1)CC2 | 29.2 | > 5 |  | 36.3 | 39.4 | 87 (≈ 38.8 µg/mL) |  | 
7 | FC(F)(F)Oc1ccc(Oc2ccc(CN3CCC4(CC3)OCCO4)cc2)cc1 | 49.8 | > 5 |  | 53.8 | 46.9 | 52 (≈ 21.3 µg/mL) |  | 
8 | CC(C)(C)c1ccc(CN2CCC3(CCCOC3)CC2)cc1 | > 200 | 0.63 (≈ 0.19 µg/mL) | 48 | > 200 | > 200 | 363 (≈ 109 µg/mL) | 7.3 | 
9 | c1ccc(Oc2ccc(CN3CCC4(CC3)OCCc3sccc34)cc2)cc1 |  | 0.05 (≈ 0.0196 µg/mL) | 28.8 |  |  |  | 12 | bioavailability [22]: 1.5%; Vd [23]: 19.4 L/kg; half-life [24]: 234 min; Cmax [25]: 50 ng/mL; clearance [26]: 67.7 mL/min/kg; AUC [27]: 100 ng·h/mL
10 | NNC(=O)c1ccncc1 |  |  |  |  |  |  |  | Activity [28]: Active
11 | CC(C)(C)c1ccc(CN2CCC3(CC2)OCCCO3)cc1 | > 200 | 2.5 (≈ 0.759 µg/mL) | 13.5 | > 200 | > 200 | 374 (≈ 113 µg/mL) | 1.4 | 
12 | FC(F)(F)Oc1ccc(Oc2ccc(CN3CCC4(CCCCO4)CC3)cc2)cc1 | 43.7 | 0.31 (≈ 0.131 µg/mL) | 1.2 | 46.3 | 38.7 | < 1 | 1.7 | 
13 | O=C1OCCC12CCN(Cc1ccc(Oc3ccc(OC(F)(F)F)cc3)cc1)CC2 | 75.9 | > 5 |  | > 200 | 74.1 | 121 (≈ 51 µg/mL) |  | 
14 | CC(C)(C)c1ccc(CN2CCC3(CCCCO3)CC2)cc1 |  | 0.21 (≈ 0.0633 µg/mL) | 18.1 | 135 | 129 |  | 3.2 | Activity [29]: 12.2%; Activity [30]: 44.4%; Activity [31]: 25.4%; Activity [32]: 10 µM
15 | FC(F)(F)Oc1ccc(Oc2ccc(N3CCC4(CC3)OCCc3sccc34)cc2)cc1 |  | 0.06 (≈ 0.0277 µg/mL) | 1.2 |  | 11 |  | 0.6 | Cmax [33]: 1270 ng/mL; AUC [34]: 8740 ng·h/mL; Vd [35]: 10.4 L/kg; bioavailability [36]: 42.6%; ED99 [37]: 11.6 mg/kg; half-life [38]: 192 min; Activity [28]: 4.2 log10CFU; clearance [39]: 36.3 mL/min/kg; Activity [40]: Non-Toxic
16 | FC(F)(F)Oc1ccc(Oc2ccc(CN3CCC4(CC3)OCCCO4)cc2)cc1 | 25.7 | 0.65 (≈ 0.275 µg/mL) | < 0.5 | 28.8 | 26.3 | 53 (≈ 22.4 µg/mL) | < 0.5 | 
17 | FC(F)(F)Oc1ccc(Oc2ccc(CN3CCCCC3)cc2)cc1 | 46.3 | > 5 |  | 49.5 | 44.2 | 156 (≈ 54.8 µg/mL) |  | 
18 | FC(F)(F)Oc1ccc(Oc2ccc(CN3CCC4(CCCCC4)CC3)cc2)cc1 | 28.3 | 0.1 (≈ 0.0419 µg/mL) | 2.8 | 21.8 | 25.9 | < 1 | 0.5 | 
